In ChEMBL document CHEMBL2062453, “Lead optimization through VLAK protocol: new annelated pyrrolo-pyrimidine derivatives as antitumor agents” (2012):

Experiments:
Format in all cases: functional
HT-29 = assay: Cytotoxicity against human HT-29 cells assessed as cell growth at 10 uM after 48 hrs by SRB assay relative to control; details: HT-29, 48 h, read-out: Activity
Outline: (§1)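 NCI primary screen of about 60 human tumour lines. Cells inoculated and preincubated, then a single test concentration added and cultures incubated 48 h. Result given as percent growth (G%) of treated versus untreated control cells.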

SR = assay: Cytotoxicity against human SR cells assessed as cell growth at 10 uM after 48 hrs by SRB assay relative to control; details: read-out: Activity
Outline: (§2)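 NCI single-dose primary screen across about 60 human tumour lines. Each line was inoculated and preincubated on microtiter plates, then exposed to one concentration of agent for 48 h. Growth is reported as percent growth (G%) of treated cells versus untreated control cells.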

SF-295 = assay: Cytotoxicity against human SF295 cells assessed as cell growth at 10 uM after 48 hrs by SRB assay relative to control; details: SF-295, 48 h, read-out: Activity
KM12 = assay: Cytotoxicity against human KM12 cells assessed as cell growth at 10 uM after 48 hrs by SRB assay relative to control; details: KM12, 48 h, read-out: Activity; outline: as §1
SF-539 = assay: Cytotoxicity against human SF539 cells assessed as cell growth at 10 uM after 48 hrs by SRB assay relative to control; details: SF-539, 48 h, read-out: Activity
CCRF-CEM = assay: Cytotoxicity against human CCRF-CEM cells assessed as cell growth at 10 uM after 48 hrs by SRB assay relative to control; details: read-out: Activity; outline: as §1
MDA-MB-231 = assay: Cytotoxicity against human MDA-MB-231 cells assessed as cell growth at 10 uM after 48 hrs by SRB assay relative to control; details: MDA-MB-231, 48 h, read-out: Activity; outline: as §1
SK-OV-3 = assay: Cytotoxicity against human SKOV3 cells assessed as cell growth at 10 uM after 48 hrs by SRB assay relative to control; details: SK-OV-3, 48 h, read-out: Activity
LOX IMVI = assay: Cytotoxicity against human LOXIMVI cells assessed as cell growth at 10 uM after 48 hrs by SRB assay relative to control; details: read-out: Activity; outline: as §1
CAKI-1 = assay: Cytotoxicity against human Caki1 cells assessed as cell growth at 10 uM after 48 hrs by SRB assay relative to control; details: CAKI-1, 48 h, read-out: Activity; outline: as §1
HOP-92 = assay: Cytotoxicity against human HOP92 cells assessed as cell growth at 10 uM after 48 hrs by SRB assay relative to control; details: HOP-92, 48 h, read-out: Activity; outline: as §1
SK-MEL-28 = assay: Cytotoxicity against human SK-MEL-28 cells assessed as cell growth at 10 uM after 48 hrs by SRB assay relative to control; details: SK-MEL-28, 48 h, read-out: Activity
SK-MEL-2 = assay: Cytotoxicity against human SK-MEL-2 cells assessed as cell growth at 10 uM after 48 hrs by SRB assay relative to control; details: SK-MEL-2, 48 h, read-out: Activity
OVCAR-5 = assay: Cytotoxicity against human OVCAR5 cells assessed as cell growth at 10 uM after 48 hrs by SRB assay relative to control; details: OVCAR-5, 48 h, read-out: Activity
NCI/ADR-RES = assay: Cytotoxicity against human NCI/ADR-RES cells assessed as cell growth at 10 uM after 48 hrs by SRB assay relative to control; details: read-out: Activity
ACHN = assay: Cytotoxicity against human ACHN cells assessed as cell growth at 10 uM after 48 hrs by SRB assay relative to control; details: read-out: Activity; outline: as §1
PC-3 = assay: Cytotoxicity against human PC3 cells assessed as cell growth at 10 uM after 48 hrs by SRB assay relative to control; details: PC-3, 48 h, read-out: Activity
OVCAR-4 = assay: Cytotoxicity against human OVCAR4 cells assessed as cell growth at 10 uM after 48 hrs by SRB assay relative to control; details: OVCAR-4, 48 h, read-out: Activity
UO-31 = assay: Cytotoxicity against human UO31 cells assessed as cell growth at 10 uM after 48 hrs by SRB assay relative to control; details: UO-31, 48 h, read-out: Activity; outline: as §2
U-251 = assay: Cytotoxicity against human U251 cells assessed as cell growth at 10 uM after 48 hrs by SRB assay relative to control; details: U-251, 48 h, read-out: Activity; outline: as §2
Hs-578T = assay: Cytotoxicity against human Hs578T cells assessed as cell growth at 10 uM after 48 hrs by SRB assay relative to control; details: read-out: Activity; outline: as §1
A498 = assay: Cytotoxicity against human A498 cells assessed as cell growth at 10 uM after 48 hrs by SRB assay relative to control; details: A498, 48 h, read-out: Activity; outline: as §1
SNB-19 = assay: Cytotoxicity against human SNB19 cells assessed as cell growth at 10 uM after 48 hrs by SRB assay relative to control; details: SNB-19, 48 h, read-out: Activity
HCC 2998 = assay: Cytotoxicity against human HCC2998 cells assessed as cell growth at 10 uM after 48 hrs by SRB assay relative to control; details: HCC 2998, 48 h, read-out: Activity; outline: as §1
SF-268 = assay: Cytotoxicity against human SF268 cells assessed as cell growth at 10 uM after 48 hrs by SRB assay relative to control; details: SF-268, 48 h, read-out: Activity
NCI-H23 = assay: Cytotoxicity against human NCI-H23 cells assessed as cell growth at 10 uM after 48 hrs by SRB assay relative to control; details: NCI-H23, 48 h, read-out: Activity
MCF7 = assay: Cytotoxicity against human MCF7 cells assessed as cell growth at 10 uM after 48 hrs by SRB assay relative to control; details: MCF7, 48 h, read-out: Activity; outline: as §1
T47D = assay: Cytotoxicity against human T47D cells assessed as cell growth at 10 uM after 48 hrs by SRB assay relative to control; details: read-out: Activity; outline: as §2

| Compound | growth at 10 µM (HT-29) | growth at 10 µM (SR) | growth at 10 µM (SF-295) | growth at 10 µM (KM12) | growth at 10 µM (SF-539) | growth at 10 µM (CCRF-CEM) | growth at 10 µM (MDA-MB-231) | growth at 10 µM (SK-OV-3) | growth at 10 µM (LOX IMVI) | growth at 10 µM (CAKI-1) | growth at 10 µM (HOP-92) | growth at 10 µM (SK-MEL-28) | growth at 10 µM (SK-MEL-2) | growth at 10 µM (OVCAR-5) | growth at 10 µM (NCI/ADR-RES) | growth at 10 µM (ACHN) | growth at 10 µM (PC-3) | growth at 10 µM (OVCAR-4) | growth at 10 µM (UO-31) | growth at 10 µM (U-251) | other results |
| --- | --- | --- | --- | --- | --- | --- | --- | --- | --- | --- | --- | --- | --- | --- | --- | --- | --- | --- | --- | --- | --- |
| COC(=O)C(Cc1cnc[nH]1)NC(=O)CCCn1c(C)c(C)c2c1N=C(SC)N1CC(=O)N=C21 (centres undefined) | 96% | 118% | 112% | 106% | 91% | 105% | 112% | 125% | 92% | 102% | 92% | 113% | 105% | 106% | 110% | 113% | 88% | 90% | 96% | 96% | growth at 10 µM (Hs-578T): 107%; growth at 10 µM (A498): 101%; growth at 10 µM (SNB-19): 94%; growth at 10 µM (HCC 2998): 103%; growth at 10 µM (SF-268): 106%; growth at 10 µM (NCI-H23): 109%; growth at 10 µM (MCF7): 92%; growth at 10 µM (T47D): 104% |
| CCOC(=O)CCCn1c2c(c(C)c1-c1ccccc1)C1=NC(=O)CN1C(SC)=N2 | 103% | 94% | 98% | 96% | 84% | 71% | 130% | 123% | 93% | 100% | 80% | 100% | 114% | 111% | 95% | 112% | 93% | 94% | 85% | 102% | growth at 10 µM (Hs-578T): 112%; growth at 10 µM (A498): 118%; growth at 10 µM (SNB-19): 106%; growth at 10 µM (HCC 2998): 127%; growth at 10 µM (SF-268): 105%; growth at 10 µM (NCI-H23): 110%; growth at 10 µM (MCF7): 84%; growth at 10 µM (T47D): 88% |
| CSC1=Nc2c(c(C)c(C)n2CCCC(=O)NCCc2cnc[nH]2)C2=NC(=O)CN12 | 95% | 126% | 106% | 171% | 97% | 104% | 110% | 127% | 102% | 111% | 91% | 113% | 121% | 116% | 110% | 112% | 100% | 93% | 85% | 101% | growth at 10 µM (Hs-578T): 117%; growth at 10 µM (A498): 107%; growth at 10 µM (SNB-19): 102%; growth at 10 µM (HCC 2998): 118%; growth at 10 µM (SF-268): 130%; growth at 10 µM (NCI-H23): 103%; growth at 10 µM (MCF7): 94%; growth at 10 µM (T47D): 101% |
